Assay results from ChEMBL document CHEMBL3526090, “Pharmacokinetic mechanism involved in the prolonged high retention of laninamivir in mouse respiratory tissues after intranasal administration of its prodrug laninamivir octanoate” (Drug Metab Dispos, 2013).
Converted amounts (≈) assume the structure as drawn.

What was measured:
[1] = Tmax in BALB/cAnNCrlCrlj mouse lung at 0.5 umol/kg administered intranasally; format: ADME; conditions: inhaled or intranasal
Outline: (§1)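 Female BALB/c mice (7 weeks old) received a single intranasal dose of 0.5 μmol/kg at 2.5 ml/kg, with N=3–4 per time point up to 24 h. Plasma, BAL fluid (3 × 1 ml PBS pH 7.4) and lung homogenate were taken, and AEBSF was added to a final 5 mM. LO and laninamivir were measured by LC-MS/MS. ELF levels were corrected using the urea ratio between plasma and BAL. Non-compartmental analysis on mean concentrations gave Cmax/Tmax by observation, t1/2 from ≥3 terminal log points, and AUClast by the trapezoidal method.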

[2] = Drug uptake in primary cultured BALB/c mouse airway epithelial cells at 50 uM measured up to 90 mins by LC-MS/MS analysis; format: ADME, cell-based; conditions: epithelial cell
Outline: (§2)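 Primary airway epithelial cells from BALB/c mice were obtained by collagenase digestion and negative immunomagnetic selection, then grown to confluence on collagen I. Cells were pre-incubated 30 min in serum-free F-12K. For the time course they were exposed to 50 μM LO for up to 120 min; for concentration dependence, to 10–1000 μM LO for 60 min, at 37°C. After ice-cold PBS washes and Triton lysis, intracellular LO and laninamivir were measured by LC-MS/MS and normalized to Lowry protein, in triplicate.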

[3] = Tmax in BALB/cAnNCrlCrlj mouse plasma at 0.5 umol/kg administered intranasally; format: ADME, cell-free; conditions: inhaled or intranasal; outline: as §1
[4] = Prodrug activation in primary cultured BALB/c mouse airway epithelial cells assessed as formation of laninamivir at 50 uM measured up to 60 to 90 mins by LC-MS/MS analysis; format: cell-based; conditions: epithelial cell; outline: as §2
[5] = Elimination half life in BALB/cAnNCrlCrlj mouse epithelial lining fluid at 0.5 umol/kg administered intranasally; format: ADME, tissue-based; outline: as §1
[6] = Prodrug activation in primary cultured BALB/c mouse airway epithelial cells assessed as formation of laninamivir measured at 50 uM measured at 24 hrs by LC-MS/MS analysis; format: cell-based; conditions: epithelial cell
Outline: (§3)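 Confluent primary BALB/c airway epithelial cells were loaded with 50 μM LO for 60 min and then washed. They were then incubated in drug-free medium at 37°C for up to 24 h, with the medium fully replaced at each sampling point. Cells were washed with ice-cold PBS and lysed. LO and laninamivir in medium and cells were measured by LC-MS/MS and normalized to Lowry protein, in triplicate. Release and hydrolysis rate constants were obtained by first-order compartmental modelling.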

[7] = Prodrug activation in primary cultured BALB/c mouse airway epithelial cells assessed as formation of laninamivir measured at 60 mins by LC-MS/MS analysis; format: cell-based; conditions: epithelial cell, 1 h; outline: as §2
[8] = AUClast in BALB/cAnNCrlCrlj mouse epithelial lining fluid at 0.5 umol/kg administered intranasally; format: ADME, tissue-based; parameters: dose 0.5 umol/kg, route nasal, time 0 - last; conditions: inhaled or intranasal; outline: as §1
[9] = Cmax in BALB/cAnNCrlCrlj mouse plasma at 0.5 umol/kg administered intranasally; format: ADME, cell-free; parameters: dose 0.5 umol/kg, route nasal; conditions: inhaled or intranasal; outline: as §1
Lung [10] = test: (§4) Elimination half life in BALB/cAnNCrlCrlj mouse lung at 0.5 umol/kg administered intranasally; format: ADME, tissue-based; conditions: in vivo, inhaled_or_intranasal; outline: as §1
[11] = Tmax in BALB/cAnNCrlCrlj mouse epithelial lining fluid at 0.5 umol/kg administered intranasally; format: ADME, tissue-based; conditions: inhaled or intranasal; outline: as §1
[12] = Lipophilicity, log D of the compound at pH 7.4; format: physicochemical; conditions: buffer
[13] = Elimination half life in BALB/cAnNCrlCrlj mouse plasma at 0.5 umol/kg administered intranasally; format: ADME, cell-free; conditions: inhaled or intranasal, read-out: beta t1/2 (converted); outline: as §1
Lung [14] = test: Cmax in BALB/cAnNCrlCrlj mouse lung at 0.5 umol/kg administered intranasally; format: ADME; parameters: dose 0.5 umol/kg, route nasal; conditions: in vivo, inhaled_or_intranasal; outline: as §1
[15] = Aqueous solubility of the compound; format: physicochemical; conditions: buffer
[16] = AUClast in BALB/cAnNCrlCrlj mouse plasma at 0.5 umol/kg administered intranasally; format: ADME, cell-free; parameters: dose 0.5 umol/kg, time 0 - last, route nasal; conditions: inhaled or intranasal; outline: as §1
Lung [17] = test: AUClast in BALB/cAnNCrlCrlj mouse lung at 0.5 umol/kg administered intranasally; format: ADME; conditions: in vivo, inhaled_or_intranasal; outline: as §1
[18] = Cmax in BALB/cAnNCrlCrlj mouse epithelial lining fluid at 0.5 umol/kg administered intranasally; format: ADME, tissue-based; parameters: dose 0.5 umol/kg, route nasal; conditions: inhaled or intranasal; outline: as §1
[19] = Drug uptake in BALB/cAnNCrlCrlj mouse epithelial lining fluid at 0.5 umol/kg administered intranasally measured at 4 hrs by LC-MS/MS analysis; format: ADME, tissue-based; conditions: inhaled or intranasal, read-out: Drug uptake
Outline: (§5)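 Female BALB/c mice were dosed intranasally at 0.5 μmol/kg (2.5 ml/kg), N=3–4 per time point. At each sampling time, blood was taken by cardiac puncture, BAL was done with 3 × 1 ml PBS, and lungs were homogenized in 50% acetonitrile. LO and laninamivir were quantified by LC-MS/MS, calibrated over 1–100 ng/ml and 0.5–100 ng/ml respectively. ELF concentration was calculated as CBAL × (urea in plasma / urea in BAL).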

[20] = Tmax in human treated with laninamivir octanoate at 40 mg administered intranasally; format: ADME, organism-based; conditions: in vivo, inhaled or intranasal
Lung [21] = test: Drug concentration in BALB/cAnNCrlCrlj mouse lung treated with laninamivir octanoate at 0.5 umol/kg administered intranasally measured at 24 hrs; conditions: in vivo, inhaled_or_intranasal
Lung [22] = test: Drug uptake in BALB/cAnNCrlCrlj mouse lung at 0.5 umol/kg administered intranasally measured at 24 hrs by LC-MS/MS analysis; format: ADME, tissue-based; conditions: in vivo, inhaled_or_intranasal; outline: as §5
[23] = Elimination half life in BALB/cAnNCrlCrlj mouse epithelial lining fluid treated with laninamivir octanoate at 0.5 umol/kg administered intranasally; format: ADME; conditions: inhaled or intranasal, read-out: beta t1/2 (converted); outline: as §1
Lung [24] = test: Cmax in BALB/cAnNCrlCrlj mouse lung treated with laninamivir octanoate at 0.5 umol/kg administered intranasally; format: ADME; parameters: dose 0.5 umol/kg, route nasal; conditions: in vivo, inhaled_or_intranasal; outline: as §1
Lung [25] = test: AUClast in BALB/cAnNCrlCrlj mouse lung treated with laninamivir octanoate at 0.5 umol/kg administered intranasally; format: ADME; conditions: in vivo, inhaled_or_intranasal; outline: as §1
[26] = AUClast in BALB/cAnNCrlCrlj mouse plasma treated with laninamivir octanoate at 0.5 umol/kg administered intranasally; format: ADME, cell-free; parameters: dose 0.5 umol/kg, time 0 - last, route nasal; conditions: inhaled or intranasal; outline: as §1
[27] = Cmax in BALB/cAnNCrlCrlj mouse plasma treated with laninamivir octanoate at 0.5 umol/kg administered intranasally; format: ADME, cell-free; parameters: dose 0.5 umol/kg, route nasal; conditions: inhaled or intranasal; outline: as §1
[28] = AUClast in BALB/cAnNCrlCrlj mouse epithelial lining fluid treated with laninamivir octanoate at 0.5 umol/kg administered intranasally; format: ADME, tissue-based; parameters: dose 0.5 umol/kg, time 0 - last, route nasal; conditions: inhaled or intranasal; outline: as §1
[29] = as §4; format: ADME, tissue-based; conditions: BALB/cAnNCrlCrlj, lung, inhaled or intranasal, 0.5 umol/kg, read-out: beta t1/2 (converted); outline: as §1
[30] = Elimination half life in BALB/cAnNCrlCrlj mouse lung treated with laninamivir octanoate at 0.5 umol/kg administered intranasally; format: ADME, tissue-based; conditions: inhaled or intranasal, read-out: beta t1/2 (converted); outline: as §1
Plasma = test: Drug uptake in BALB/cAnNCrlCrlj mouse plasma at 0.5 umol/kg administered intranasally measured after 8 hrs by LC-MS/MS analysis; format: ADME, cell-free; conditions: inhaled_or_intranasal; outline: as §5
[31] = Drug level in primary cultured BALB/c mouse airway epithelial cells treated with laninamivir octanoate at 50 uM measured up 60 to 90 mins by LC-MS/MS analysis; format: ADME, cell-based; conditions: epithelial cell; outline: as §2
[32] = Elimination half life in human treated with laninamivir octanoate administered intranasally; format: ADME, organism-based; conditions: in vivo, inhaled or intranasal, read-out: beta t1/2 (converted)
[33] = Drug level in primary cultured BALB/c mouse airway epithelial cells treated with laninamivir octanoate at 50 uM measured at 24 hrs by LC-MS/MS analysis; format: ADME, cell-based; conditions: epithelial cell; outline: as §3
[34] = Elimination half life in BALB/cAnNCrlCrlj mouse plasma treated with laninamivir octanoate at 0.5 umol/kg administered intranasally; format: ADME, cell-free; conditions: inhaled or intranasal, read-out: beta t1/2 (converted); outline: as §1
[35] = Drug uptake in BALB/cAnNCrlCrlj mouse epithelial lining fluid treated with laninamivir octanoate at 0.5 umol/kg administered intranasally measured at 24 hrs by LC-MS/MS analysis; format: ADME, tissue-based; conditions: inhaled or intranasal, read-out: Drug uptake; outline: as §5
[36] = Tmax in BALB/cAnNCrlCrlj mouse epithelial lining fluid treated with laninamivir octanoate at 0.5 umol/kg administered intranasally; format: ADME, tissue-based; conditions: inhaled or intranasal; outline: as §1
[37] = Tmax in BALB/cAnNCrlCrlj mouse lung treated with laninamivir octanoate at 0.5 umol/kg administered intranasally; format: ADME; conditions: inhaled or intranasal; outline: as §1
[38] = Drug uptake in BALB/cAnNCrlCrlj mouse epithelial lining fluid treated with laninamivir octanoate at 0.5 umol/kg administered intranasally measured at 4 hrs by LC-MS/MS analysis; format: ADME; conditions: inhaled or intranasal, read-out: Drug uptake; outline: as §5
[39] = Tmax in BALB/cAnNCrlCrlj mouse plasma treated with laninamivir octanoate at 0.5 umol/kg administered intranasally; format: ADME, cell-free; conditions: inhaled or intranasal; outline: as §1
[40] = Cmax in BALB/cAnNCrlCrlj mouse epithelial lining fluid treated with laninamivir octanoate at 0.5 umol/kg administered intranasally; format: ADME; parameters: dose 0.5 umol/kg, route nasal; conditions: inhaled or intranasal; outline: as §1

For `CCCCCCCC(=O)OC[C@@H](O)[C@@H](OC)[C@@H]1OC(C(=O)O)=C[C@H](NC(=N)N)[C@H]1NC(C)=O` [LANINAMIVIR OCTANOATE], the Tmax [1] was 0.5 h, the Drug uptake [2] was “Active” and the Tmax [3] was 0.5 h. The Drug metabolism [4] was “metabolite_detected”, the “beta t1/2” value ([5]; in vivo, inhaled_or_intranasal) was 1.1 h and the Drug metabolism [6] was “metabolite_detected”. The Drug metabolism [7] was “Dose-dependent effect”, the AUC(0-t) [8] was 23.6 µM·h and the Cmax [9] was 0.242 µM. The “beta t1/2” value (Lung [10]) was 1.3 h, the Tmax [11] was 1.98 min and the logD [12] was -0.01. For the same compound, the half-life [13] was 0.6 h, the Cmax (Lung [14]) was 1760 pmol/g and the solubility [15] was 1270 µM (≈ 600 µg/mL). The AUC(0-t) [16] was 0.323 µM·h, the AUClast (Lung [17]) was 4480 pmol·h/g and the Cmax [18] was 20.4 µM. The concentration at 4 h [19] was 0.348 µM.

For `CO[C@@H]([C@@H]1OC(C(=O)O)=C[C@H](NC(=N)N)[C@H]1NC(C)=O)[C@H](O)CO` [LANINAMIVIR], the Tmax [20] was 4 h, the Tmax [1] was 0.25 h and the “concentration at 24 h” value (Lung [21]) was 2680 pmol/g. For the same compound, the Drug uptake (Lung [22]) was 282 pmol/g, the half-life [23] was 25.1 h and the Tmax [3] was 0.5 h. The Cmax (Lung [24]) was 4350 pmol/g, the half-life ([5]; BALB/cAnNCrlCrlj, epithelial lining fluid, inhaled or intranasal, 0.5 umol/kg, read-out: beta t1/2 (converted)) was 25.4 h and the AUClast (Lung [25]) was 75800 pmol·h/g. It also gave an AUC(0-t) [8] of 19.6 µM·h, an AUC(0-t) [26] of 0.445 µM·h and a Cmax [9] of 0.478 µM. For the same compound, the Cmax [27] was 0.181 µM, the AUC(0-t) [28] was 26.5 µM·h and the half-life [29] was 25 h. For the same compound, the half-life [30] was 30.9 h, the Tmax [11] was 1.98 min and the Drug uptake (Plasma) was “Not Active”. The Drug metabolism [31] was “metabolite_detected”, the half-life [32] was 72 h and the Drug metabolism [33] was “metabolite_detected”. The logD [12] was -2.18, the half-life [34] was 13.1 h and the Cmax (Lung [14]) was 1020 pmol/g. The concentration at 24 h [35] was 0.842 µM, the Tmax [36] was 1 h and the AUC(0-t) [16] was 0.782 µM·h. The Tmax [37] was 6 h, the concentration at 4 h [38] was 1.15 µM and the AUClast (Lung [17]) was 9890 pmol·h/g. The Tmax [39] was 1 h, the Cmax [18] was 19.9 µM and the concentration at 4 h [19] was 0.0513 µM. The Cmax [40] was 1.52 µM.
